Hits are enriched below; roughly 2.6% of the tested compounds scored in any of these assays.
SENP6 inh: blocks the human protease SENP6; AID 2599; inhibition, % at 10 µM; Recombinant SENP6 catalytic domain, aminoluciferin luminescence; 1.8% of 330,000 active;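 active means inhibition above about 50% at the single tested dose, limit read from the data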;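 further: plate controls were DMSO wells with enzyme for no effect and DMSO wells lacking enzyme for full effect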
UCH37 DUB inh: human UCH37 deubiquitinating enzyme inhibition; inhibition, % (no concentration beside the values); purified proteasome/UCH37, Ub-AMC cleavage fluorescence; 0.33% of 330,000 active; Q9Y5K5;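 active means mean inhibition over replicate wells above about 20%, limit read from the data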;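 further: 0% = compound-free wells with enzyme and 100% = wells lacking proteasome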
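Assay system: Proteasome-bound UCH37. Buffer or medium: pH 7.4 Tris-HCl (50 mM) with ovalbumin, ATP-MgCl2, DTT. Incubation: 30 min preincubation with enzyme, 25 min cleavage at room temperature. Measured by: fluorescence, ex 355 nm, em 460 nm. Read-out basis: percent inhibition. Control set: wells without proteasome as full block, compound-free enzyme plus substrate as uninhibited.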
SENP8 block-1: SENP8 protease inhibition; Q96LD8; purified SENP8, Z-RLRGG-aminoluciferin cleavage, luminescence; inhibition, % at 10 µM; 1.2% of 330,000 active; in the data active means inhibition above about 50%
Target sequence (Q96LD8 whole entry, looked up): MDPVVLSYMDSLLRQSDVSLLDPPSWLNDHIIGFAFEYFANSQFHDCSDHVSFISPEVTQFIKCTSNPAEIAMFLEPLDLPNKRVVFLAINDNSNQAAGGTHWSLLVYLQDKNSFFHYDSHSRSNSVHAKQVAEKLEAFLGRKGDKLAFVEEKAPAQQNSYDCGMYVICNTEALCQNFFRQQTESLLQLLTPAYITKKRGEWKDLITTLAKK
SENP7 block: SENP7 protease inhibition; recombinant SENP7, Z-RLRGG-aminoluciferin luminescence, 40 min; 1.5% of 330,000 active; AID 434973; inhibition, % at 5 µM;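 active means inhibition above about 50% at the single test dose, limit read from the data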;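 further: plate controls were DMSO with enzyme for no effect and no enzyme buffer wells for full effect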
Target sequence (Q9BQF6 706-1050 limits assumed): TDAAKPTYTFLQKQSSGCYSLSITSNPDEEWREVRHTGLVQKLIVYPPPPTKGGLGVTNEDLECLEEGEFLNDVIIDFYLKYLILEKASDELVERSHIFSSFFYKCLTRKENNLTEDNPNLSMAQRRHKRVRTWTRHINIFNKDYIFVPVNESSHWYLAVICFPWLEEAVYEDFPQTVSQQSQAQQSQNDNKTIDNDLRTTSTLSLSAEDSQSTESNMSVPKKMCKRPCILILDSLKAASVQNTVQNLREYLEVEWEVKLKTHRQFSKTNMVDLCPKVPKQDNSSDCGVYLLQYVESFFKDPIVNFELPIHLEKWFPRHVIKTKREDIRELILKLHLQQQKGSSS
SENP8 block-2: SENP8 (human) protease inhibition; inhibition, % at 20 µM; 0.64% of 360,000 active; recombinant SENP8, Nedd8 substrate fluorescence; in the data active means inhibition mostly above about 40%, no sharp cut-off; inactive means mostly below about 27%
SENP1 inh: inhibitors of human SENP1 SUMO protease catalytic domain; 0.21% of 360,000 active; recombinant SENP1 catalytic domain, CyPet-SUMO1-YPet FRET cleavage; inhibition, % at 10 µM; Q9P0U3;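 active means inhibition at least 30% at 10 µM, raw YFP signal under a set limit, fluorescence ratio 0.5 to 1.5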;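 further: 0% = enzyme with DMSO and 100% = no enzyme wells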
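Test system: hSENP1 catalytic domain, recombinant; Amount: 20 pM final SENP1 enzyme; Medium: Tris pH 8 buffer plus EDTA, NaCl, BME, BSA, NP40, catalase; Schedule: 50 min enzyme reaction, room temperature, light-protected; Technique: FRET fluorescence in CFP and YFP emission channels; Controls: no-enzyme wells low, DMSO-plus-enzyme wells high control.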
* = called active by the depositor; i = inactive; · = no result given; ! = not confirmed by another sample.

SMILES	SENP6 inh	UCH37 DUB inh	SENP8 block-1	SENP7 block	SENP8 block-2	SENP1 inh
NC(CO)C(=O)NNCc1ccc(O)c(O)c1O (centres undefined)	9	7	4	16	45*	5
O=C(NN=Cc1ccc([N+](=O)[O-])cc1)c1cnccn1	·	11	·	·	·	·
COc1cc(C=NNC(=O)C(N)=O)ccc1OCC(=O)N1C(C)CCCC1C (centres undefined)	·	14	·	·	·	·
Cc1ccc(C(=O)Nc2ccc3c(c2)OCO3)cc1S(=O)(=O)N1CCCC1	-20	0	-9	-10	21	1
O=C(/C=C/Nc1ccccc1O)c1ccco1	89*	8	77*	85*	-37	-36
Cc1ccc(Cl)cc1Nc1nc(-c2sc(NC(=O)c3ccco3)nc2C)cs1	-4	-4	-4	3	-136	-22
O=C(c1ccc(-c2ccccc2Cl)o1)N1CCC1	5	8	-5	-3	18	2
C=CCN=c1scc(-c2ccco2)n1/N=C/c1ccc(O)c(O)c1O	-10	·	-8	-5	51*	4
O=[N+]([O-])c1cc(C=Nc2cccc3c(O)cccc23)ccc1Cl	84*	·	60*	25	·	·
COC(=O)c1ccc(COc2ccccc2C=NNS(=O)(=O)c2ccc(C)cc2)cc1	·	6	·	·	·	·
CN1CCN(CC#CC(C)(O)C2CC3C=CC2C3)CC1 (centres undefined)	13	23*	2	5	22	-1
O=C(Nc1cccc2nsnc12)c1cccs1	58*!	-84	16	50*!	-288	1
COc1ccc(C=NNC(=O)c2ccncc2)cc1Cn1nc([N+](=O)[O-])c(Br)c1C	·	1	·	·	·	·
COc1ccc(C=NNC(=O)C2CCCC2)cc1Br	·	2	·	·	·	·
CN(C)CCOC(=O)C1(c2ccccc2)CCOCC1	-1	20*!	4	-1	12	1
CCCCOc1ccc(C=NNC(=S)Nc2cccc(C)c2C)cc1	·	3	·	·	·	·
COc1ccc(C(=O)Nc2cccc(NC(C)=O)c2)cc1	·	·	·	·	2	2
CCN(C(=O)COC(=O)c1ccc([N+](=O)[O-])o1)C1CCCCC1	16	21*	9	10	23	0
COC1=CC(=O)c2ccccc2C1=O	56*	·	51*	18	-221	2
Cc1occc1C(=O)NN=Cc1c(O)ccc2ccccc12	·	-385	·	·	·	·
CCn1c2ccccc2c2cc(C(C)=NO)ccc21	·	0	·	·	·	·
CC(C)(C)c1ccc(C=Nn2cnnc2)cc1	·	0	·	·	·	·
CCCCCCOC(=O)Nc1ccc(S(=O)(=O)Nc2cccc([N+](=O)[O-])c2)cc1	52*	3	-7	-8	5	2
CC(=O)N(C)C1=C(N2CCOCC2)C(=O)c2ccccc2C1=O	48	22*	35	31	33	1
COCc1cc(=O)[nH]c(N=C(N)Nc2ccccc2C)n1	·	29*	·	·	·	·
SMILES	SENP6 inh	UCH37 DUB inh	SENP8 block-1	SENP7 block	SENP8 block-2	SENP1 inh
O=c1[nH]c2ccccc2nc1/C=C(\O)c1cccs1	38	·	18	4	-233	-28
Cc1ccc(C(=O)NN=Cc2c(C)nn(-c3ccccc3)c2Cl)cn1	·	3	·	·	·	·
COc1ccc(N2CCN(CCNC(=O)CCCn3c(=O)[nH]c4cc(Cl)ccc4c3=O)CC2)cc1	-12	6	-6	-8	53*	0
O=C1C(NS(=O)(=O)c2cccs2)=C(N2CCN(c3ccccc3)CC2)C(=O)c2ccccc21	9	5	5	11	69*	1
O=C(CC(Nc1ccccc1)C(=O)O)c1ccccc1 (centres undefined)	79*	-2	54*	10	-32	-13
O=C(CCc1ccc(S(=O)(=O)NC2CCCCC2)cc1)N(Cc1ccccc1)Cc1ccccc1	-12	33*	-1	-1	23	-1
CCN1C(=O)/C(=C2\C=Cc3ccccc3N2CC)SC1=S	-19	4	0	9	46*	13
COc1ccc(OC)c(S(=O)(=O)NN=Cc2c[nH]c3ccccc23)c1	·	2	·	·	·	·
CC(C)Cn1c(O)c(/C=C2\C=NN=C2c2ccccc2)sc1=S	-20	15	-9	-1	40*	-9
COc1ccc(OCC(=O)NN=Cc2ccc(N(C)C)cc2)cc1	·	-293	·	·	·	·
O=C(CON=Cc1ccc(OC(F)F)cc1)NCc1ccc(F)cc1	·	0	·	·	·	·
COc1ccc2cc(C(C)=NNC(=O)C3CC3)ccc2c1	·	-11	·	·	·	·
O=C(Nc1cccc(Br)c1)c1ccc(OC2CSC2)cc1	92*	1	90*	96*	·	·
Nc1nnnn1N=Cc1ccc(F)cc1	·	5	·	·	·	·
COc1ccc(O)c(C=NNC(=O)c2ccc(OCc3cccc(Br)c3)cc2)c1	·	5	·	·	·	·
O=C1CSC(=Nc2ccccc2[N+](=O)[O-])N1	11	29*	0	3	8	-2
COc1ccc(C(=O)Nc2cc(-c3ccc(C)cc3)no2)cc1	-16	-1	-4	1	12	0
Cc1cccc2cc3c(N)c(C(=O)N4CCOCC4)sc3nc12	-23	3	-4	0	-37	42*
Cc1nn(-c2ccccc2)c(N)c1N=Nc1cccc(S(=O)(=O)N2CCOCC2)c1	3	11	1	2	41*	-1
CC(C)(C)OC(=O)N1CCN(C(=O)c2ncn(Cc3ccccc3)c2C(=O)N2CCN(C(=O)OC(C)(C)C)CC2)CC1	4	29*	7	-1	10	1
Brc1ccc(-c2nnc(-c3ccco3)o2)cc1	81*	-10	66*	60*	-208	0
COc1ccc(N2CCN(C(CNS(=O)(=O)c3cccs3)c3cccnc3)CC2)cc1 (centres undefined)	-29	0	-5	-4	42*	-3
COc1cccc(C(=O)NN=Cc2cn[nH]c2-c2ccc(OC)cc2OC)c1	·	2	·	·	·	·
Cc1ccc(Cl)cc1Nc1nc(-c2sc(NC(=O)c3cccc(Cl)c3)nc2C)cs1	66*	·	56*	-3	·	·
COc1cc(OC)c(C2CC(=O)N3CN(C)CSC3=C2C#N)cc1OC (centres undefined)	-4	8	0	4	79*	-30
COC(=O)c1sccc1NC(=O)Nc1ccccc1F	70*	6	88*	98*	7	0
COc1ccc(-c2cc(C(=O)NN=C(C)c3cccnc3)c3ccccc3n2)c(OC)c1	·	-23	·	·	·	·
COc1ccc(Cl)cc1NC(=O)Nc1ccccc1SC	-8	1	0	0	10	-1
O=C(NN=Cc1ccncc1)c1ccc(NC(=O)c2cccc(Cl)c2)cc1	·	2	·	·	·	·

Compound activity: PubChem, several laboratories
